# Reference: ChEMBL document CHEMBL5674876, “Epigenetic Activation of Pro-angiogenic Signaling Pathways in Human Endothelial Progenitors Increases Vasculogenesis” (Stem Cell Reports, 2017)
# Calls of active or inactive are those of the source. The calls are words filed in the database; no cut-off is given here.
# Experiments:
# HUVEC [1] = assay: Effect on pro-angiogenic property in human umbilical cord derived endothelial colony forming cells assessed as cell migration treated at 330 nM for 10 hrs measured by crystal violet staining analysis based gap closure assay; format: functional
# HUVEC [2] = assay: Effect on pro-angiogenic property in human umbilical cord derived endothelial colony forming cells assessed as formation of capillary network on matrigel at 330 nM; format: functional, cell-based
# Procedure, shortened: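 Drug- or vehicle-pretreated ECFCs seeded at 5,000 cells/well on phenol-red-free growth-factor-reduced Matrigel in duplicate; after 24 hr stained with 5 μg/mL calcein 5 min at 37°C, imaged at 2.5×. Total tube length expressed as percentage of vehicle control ±SEM, three independent experiments.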
smiles,measurement,setting,value
CC(/C=C/C(=O)NO)=C\[C@@H](C)C(=O)c1ccc(N(C)C)cc1,Activity,HUVEC [1],Active
same,Activity,HUVEC [2],Active
